From ChEMBL document CHEMBL4706580, “4-Amino-1,2,4-triazole-3-thione-derived Schiff bases as metallo-β-lactamase inhibitors” (Eur J Med Chem, 2020)
The source made the active and inactive calls. The rule behind the calls is not given here.

Assays:
[1] = Inhibition of beta-lactamase IMP-1 (unknown origin) expressed in Escherichia coli BL21(DE3) using imipenem as substrate by measuring substrate hydrolysis at 200 uM by spectrophotometric analysis
Method in brief: (§1)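 Purified enzyme (overproduced in E. coli BL21(DE3), pET-9a; ion-exchange and gel filtration), 1-70 nM final. Reporter substrate 150 μM imipenem, read at 300 nm, 30 °C, 50 mM HEPES pH 7.5. Single-point screen at 100 or 200 μM; Ki from v0/vi vs [I] (0.5–1,000 μM final) assuming competitive inhibition, or Dixon plot. Triplicate.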

[2] = Inhibition of beta-lactamase IMP-1 (unknown origin) expressed in Escherichia coli BL21(DE3) using imipenem as substrate by measuring substrate hydrolysis at 100 uM by spectrophotometric analysis; method in brief: as §1
[3] = Inhibition of beta-lactamase NDM1 (unknown origin) expressed in Escherichia coli BL21(DE3) using cefotaxime/nitrocefin as substrate by measuring substrate hydrolysis at 200 uM by spectrophotometric analysis
[4] = Inhibition of beta-lactamase NDM1 (unknown origin) expressed in Escherichia coli BL21(DE3) using cefotaxime/nitrocefin as substrate by measuring substrate hydrolysis at 100 uM by spectrophotometric analysis
[5] = Inhibition of beta-lactamase VIM2 (unknown origin) expressed in Escherichia coli BL21(DE3) using imipenem as substrate by measuring substrate hydrolysis at 100 uM by spectrophotometric analysis; method in brief: as §1
[6] = Inhibition of beta-lactamase VIM4 (unknown origin) expressed in Escherichia coli BL21(DE3) using imipenem as substrate by measuring substrate hydrolysis at 100 uM by spectrophotometric analysis; method in brief: as §1
[7] = Inhibition of beta-lactamase L1 (unknown origin) expressed in Escherichia coli BL21(DE3) using nitrocefin as substrate by measuring substrate hydrolysis at 100 uM preincubated for 30 mins by spectrophotometric analysis
Method in brief: (§2)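 Enzyme 0.2–0.8 nM in 25 mM HEPES pH 7.5 with 50 μM ZnCl2 final, pre-incubated 30 min at 21 °C with inhibitor (100 μM screen). Nitrocefin 100 μM final, read at 482 nm, 30 °C. Residual activity vs three uninhibited samples; Ki (1–100 μM inhibitor) from Hanes linearization, competitive model. Triplicate.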

[8] = Inhibition of beta-lactamase VIM4 (unknown origin) expressed in Escherichia coli BL21(DE3) using imipenem as substrate by measuring substrate hydrolysis at 200 uM by spectrophotometric analysis; method in brief: as §1
[9] = Inhibition of beta-lactamase VIM2 (unknown origin) expressed in Escherichia coli BL21(DE3) using imipenem as substrate by measuring substrate hydrolysis at 200 uM by spectrophotometric analysis; method in brief: as §1
[10] = Inhibition of beta-lactamase VIM-2 (unknown origin) expressed in Escherichia coli LZ2310 assessed as potentiation of cefoxitin antibacterial activity by measuring cefoxitin induced diameter of inhibition zone at 40 uM incubated for 18 hrs by disk diffusion method (reference value: 14 mm)
Method in brief: (§3)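 Efflux-deficient E. coli LZ2310 (NorE, MdfA, AcrA knocked out) carrying pLB-II with the cloned MBL gene. Mueller-Hinton, CLSI disk diffusion; antibiotic disks (30 µg cefoxitin for VIM-2, 10 µg ampicillin for VIM-4, 30 µg ceftazidime for NDM-1/IMP-1) loaded with inhibitor in DMSO (≤15 µL). Zone diameter after 18 h, 35 ± 1 °C; DMSO and 220 µg EDTA controls. Triplicate.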

[11] = Inhibition of beta-lactamase CphA (unknown origin) expressed in Escherichia coli BL21(DE3) using imipenem as substrate by measuring substrate hydrolysis by spectrophotometric analysis
Method in brief: (§4)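 Enzyme 0.2–0.8 nM in 15 mM cacodylate pH 6.5, no added zinc, pre-incubated 30 min at 21 °C with inhibitor (100 μM screen). Imipenem substrate added from 10 mM stock; hydrolysis at 300 nm, 30 °C. Residual activity vs three uninhibited samples; Ki (1–100 μM inhibitor) by Hanes linearization, competitive model. Triplicate.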

[12] = Inhibition of beta-lactamase VIM-4 (unknown origin) expressed in Escherichia coli LZ2310 assessed as potentiation of ampicillin antibacterial activity by measuring ampicillin induced diameter of inhibition zone at 40 uM incubated for 18 hrs by disk diffusion method (reference value: 6 mm); method in brief: as §3
[13] = Inhibition of beta-lactamase NDM1 (unknown origin) expressed in Escherichia coli BL21(DE3) using cefotaxime/nitrocefin as substrate by measuring substrate hydrolysis by spectrophotometric analysis
Method in brief: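 His-tagged enzyme from E. coli BL21(DE3) pET-15b, affinity-purified, 1-70 nM final. Reporter substrate 120 μM cefotaxime (260 nm) or 100 μM nitrocefin (482 nm), 30 °C, 50 mM HEPES pH 7.5. Inhibitor 0.5–1,000 μM final; competitive Ki from v0/vi vs [I] slope or Dixon plot. Triplicate.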

[14] = Inhibition of beta-lactamase VIM2 (unknown origin) expressed in Escherichia coli BL21(DE3) using imipenem as substrate by measuring substrate hydrolysis by spectrophotometric analysis; method in brief: as §1
[15] = Inhibition of beta-lactamase VIM4 (unknown origin) expressed in Escherichia coli BL21(DE3) using imipenem as substrate by measuring substrate hydrolysis by spectrophotometric analysis; method in brief: as §1
[16] = Inhibition of beta-lactamase L1 (unknown origin) expressed in Escherichia coli BL21(DE3) using nitrocefin as substrate by measuring substrate hydrolysis preincubated for 30 mins by spectrophotometric analysis; method in brief: as §2
[17] = Inhibition of beta-lactamase IMP-1 (unknown origin) expressed in Escherichia coli BL21(DE3) using imipenem as substrate by measuring substrate hydrolysis by spectrophotometric analysis; method in brief: as §1
[18] = Inhibition of beta-lactamase L1 (unknown origin) expressed in Escherichia coli BL21(DE3) using nitrocefin as substrate by measuring substrate hydrolysis at 200 uM preincubated for 30 mins by spectrophotometric analysis
[19] = Inhibition of beta-lactamase CphA (unknown origin) expressed in Escherichia coli BL21(DE3) using imipenem as substrate by measuring substrate hydrolysis at 100 uM by spectrophotometric analysis; method in brief: as §4
[20] = Inhibition of beta-lactamase NDM-1 (unknown origin) expressed in Escherichia coli LZ2310 assessed as potentiation of ceftazidime antibacterial activity by measuring ceftazidime induced diameter of inhibition zone at 40 uM incubated for 18 hrs by disk diffusion method (reference value: 15 mm); method in brief: as §3

Row | SMILES | inhibition [1] | inhibition [2] | inhibition [3] | inhibition [4] | inhibition [5] | inhibition [6] | inhibition [7] | inhibition [8] | inhibition [9] | inhibition zone (IZ) [10] | Ki [11] | inhibition zone (IZ) [12] | Ki [13] | Ki [14] | Ki [15] | Ki [16] | Ki [17] | inhibition [18] | inhibition [19] | inhibition zone (IZ) [20]
1 | S=c1[nH]nc(-c2cccc(Br)c2)n1/N=C/c1ccc(OCc2ccccc2)cc1 | inactive | inactive | inactive | inactive | inactive | inactive | 15% | inactive | inactive |  |  |  |  |  |  |  |  |  |  | 
2 | O=C(O)c1ccccc1/C=N/n1c(-c2cc(O)ccc2O)n[nH]c1=S | inactive | inactive |  |  |  |  |  |  |  | 14 mm | 52 µM | 6 mm | 79 µM | 0.6 µM | 0.2 µM | 38 µM |  |  |  | 
3 | S=c1[nH]nc(-c2ccc(OCc3ccccc3)cc2)n1/N=C/c1ccc(OCc2ccccc2)cc1 |  |  |  |  | inactive | inactive | inactive | inactive | inactive |  |  |  | 3.2 µM |  |  |  | 2.2 µM | inactive |  | 
4 | S=c1[nH]nc(C(c2ccccc2)c2ccccc2)n1/N=C/c1ccc(OCc2ccccc2)cc1 | 50% |  | 60% |  | inactive | inactive | inactive | inactive | inactive |  |  |  |  |  |  |  |  | inactive |  | 
5 | Cc1ccccc1-c1n[nH]c(=S)n1/N=C/c1cc(O)ccc1O |  | 54% |  | 37% |  |  | 48% |  |  | 14 mm |  | 6 mm |  | 11 µM | 1.6 µM |  |  |  | 54% | 
6 | COc1cc(O)ccc1/C=N/n1c(-c2ccccc2C)n[nH]c1=S | inactive | inactive |  |  |  |  |  |  |  | 14 mm | 4 µM | 7 mm | 120 µM | 10 µM | 2.4 µM | 6 µM |  |  |  | 
7 | O=C(O)c1ccccc1/C=N/n1c(CCc2ccccc2)n[nH]c1=S |  | 37% | inactive | inactive |  | 56% |  |  |  | 14 mm |  |  |  | 7 µM |  | 4 µM |  |  | 50% | 15 mm
8 | S=c1[nH]nc(CCc2ccccc2)n1/N=C/c1ccc(OCc2ccccc2)cc1 |  |  |  | 30% | inactive |  |  |  | inactive |  | 1 µM | 6 mm |  |  | 2 µM | 32 µM | 9 µM |  |  | 
9 | O=C(O)c1ccccc1/C=N/n1c(-c2cccc(C(F)(F)F)c2)n[nH]c1=S | 50% |  |  |  | inactive |  | 40% |  | inactive |  |  |  |  |  | 1.6 µM |  |  |  | 35% | 15 mm
10 | O=C(O)c1ccccc1/C=N/n1c(CC(c2ccccc2)c2ccccc2)n[nH]c1=S | inactive | inactive |  |  |  |  |  |  |  |  | 15 µM |  | 2.7 µM | 25.4 µM | 5.6 µM | 2.4 µM |  |  |  | 15 mm
11 | O=C(O)c1ccccc1/C=N/n1c(COc2ccc3ccccc3c2)n[nH]c1=S |  | 35% |  |  |  |  | 60% |  |  | 14 mm |  |  | 2.4 µM | 2 µM | 3 µM |  |  |  | 42% | 15 mm
12 | Oc1ccc(/C=N/n2c(-c3cccc(F)c3)n[nH]c2=S)c(O)c1 | inactive | inactive |  |  | inactive |  | 25% |  | inactive |  |  |  | 11.7 µM |  | 4 µM |  |  |  |  | 15 mm
13 | O=C(O)c1ccccc1/C=N/n1c(-c2ccc(OCc3ccccc3)cc2)n[nH]c1=S |  | 62% |  |  |  |  |  |  |  | 14 mm |  |  | 2.8 µM | 0.9 µM | 1 µM | 0.4 µM |  |  |  | 15 mm
14 | Oc1ccc(/C=N/n2c(-c3ccc(OCc4ccccc4)cc3)n[nH]c2=S)c(O)c1 |  | 62% |  | 42% | inactive | inactive | inactive | inactive | inactive |  |  |  |  |  |  |  |  | inactive |  | 
15 | S=c1[nH]nc(-c2cccc(Cl)c2)n1/N=C/c1ccc(OCc2ccccc2)cc1 | inactive | inactive |  |  | inactive | 35% | 60% |  | inactive |  |  |  | 6.7 µM |  |  |  |  |  |  | 15 mm
16 | Fc1cccc(-c2n[nH]c(=S)n2/N=C/c2ccc(OCc3ccccc3)cc2)c1 |  | 60% | inactive | inactive | inactive | inactive | inactive | inactive | inactive |  |  |  |  |  |  |  |  | inactive |  | 
17 | S=c1[nH]nc(Cc2ccccc2)n1/N=C/c1ccc(OCc2ccccc2)cc1 | inactive | inactive | inactive | inactive | inactive | inactive | 31% | inactive | inactive |  | 5.5 µM |  |  |  |  |  |  |  |  | 
18 | Cc1ccccc1-c1n[nH]c(=S)n1/N=C/c1ccc(F)cc1 |  | 30% | 60% |  | inactive | inactive | 30% | inactive | inactive |  |  |  |  |  |  |  |  |  |  | 
19 | Cc1ccccc1-c1n[nH]c(=S)n1/N=C/c1cnc[nH]1 | inactive | inactive | inactive | inactive | inactive | inactive | inactive | inactive | inactive |  |  |  |  |  |  |  |  | inactive | 36% | 
